From ChEMBL document CHEMBL4196091 (Eur J Med Chem, 2018)
Activity calls are given as the source filed them. The calls are words filed in the database; no cut-off is given here.

Experiments:
A549 [1] = assay: Cell cycle arrest in human A549 cells assessed as accumulation at G2/M phase at 3 nM after 24 hrs by propidium iodide staining based flow cytometry; type: functional
Procedure, shortened: (§1)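 A549 cells maintained in DMEM (1 g/L glucose, 2 mM glutamine, penicillin/streptomycin/amphotericin B, 10% FBS) and treated for 24 h. Cells were then fixed, RNase-treated and stained with propidium iodide. DNA content was measured by flow cytometry to give cell-cycle phase distribution, including a sub-G1 peak. Data are means (±SD) of two experiments.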

HT-29 [2] = assay: Antiproliferative activity against human HT-29 cells after 2 days by MTT assay; type: functional, cell-based; settings: HT-29, 48 h
MCF7 = assay: Antiproliferative activity against human MCF7 cells after 2 days by MTT assay; type: functional, cell-based; settings: MCF7, 48 h
A549 [3] = assay: Antiproliferative activity against human A549 cells after 2 days by MTT assay; type: functional, cell-based; settings: A549, 48 h
HEK293 = assay: Antiproliferative activity against HEK293 cells after 2 days by MTT assay; type: ADME, cell-based; settings: Homo sapiens, HEK293, 48 h
A549 [4] = assay: Cell cycle arrest in human A549 cells assessed as accumulation at sub-G0 phase at 20 nM after 24 hrs by propidium iodide staining based flow cytometry (reference value: 2 +/- 1%); type: functional; procedure, shortened: as §1
A549 [5] = assay: Cell cycle arrest in human A549 cells assessed as accumulation at G0/G1 phase at 20 nM after 24 hrs by propidium iodide staining based flow cytometry (reference value: 73 +/- 3%); type: functional; procedure, shortened: as §1
A549 [6] = assay: Cell cycle arrest in human A549 cells assessed as accumulation at S phase at 20 nM after 24 hrs by propidium iodide staining based flow cytometry (reference value: 15 +/- 6%); type: functional; procedure, shortened: as §1
A549 [7] = assay: Cell cycle arrest in human A549 cells assessed as accumulation at G2/M phase at 20 nM after 24 hrs by propidium iodide staining based flow cytometry (reference value: 11 +/- 4%); type: functional; procedure, shortened: as §1
HT-29 [8] = assay: Downregulation of c-Myc gene expression in human HT-29 cells assessed as c-Myc mRNA level at 0.5 nM after 48 hrs by RT-PCR method (reference value: 100%); type: functional
Procedure, shortened: (§2)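 HT-29 cells were taken at 70–80% confluence and seeded at 1.5 x 10^5 per well. After 24 h they were exposed to compound for 48 h. Total RNA was isolated and TaqMan RT-qPCR run for VEGF-A, c-MYC and hTERT, normalized to β-actin. Expression is given as percent of DMSO control, with at least three measurements and one-sample t-tests.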

HT-29 [9] = assay: Downregulation of hTERT gene expression in human HT-29 cells assessed as hTERT mRNA level at 0.5 nM after 48 hrs by RT-PCR method (reference value: 100%); type: functional; procedure, shortened: as §2
HT-29 [10] = assay: Downregulation of VEGF gene expression in human HT-29 cells assessed as VEGF mRNA level at 0.5 nM after 48 hrs by RT-PCR method (reference value: 100%); type: functional; procedure, shortened: as §2
HT-29 [11] = assay: Inhibition of VEGF protein secretion in human HT-29 cells assessed as VEGF protein level at 0.5 nM after 48 hrs by ELISA (reference value: 100%); type: functional; parameters: scale not given: the % may be the effect or the level left
HT-29 [12] = assay: Downregulation of c-Myc gene expression in human HT-29 cells assessed as c-Myc mRNA level at 9 nM after 48 hrs by RT-PCR method (reference value: 100%); type: functional; procedure, shortened: as §2
HT-29 [13] = assay: Downregulation of hTERT gene expression in human HT-29 cells assessed as hTERT mRNA level at 9 nM after 48 hrs by RT-PCR method (reference value: 100%); type: functional; procedure, shortened: as §2
HT-29 [14] = assay: Downregulation of VEGF gene expression in human HT-29 cells assessed as VEGF mRNA level at 9 nM after 48 hrs by RT-PCR method (reference value: 100%); type: functional; procedure, shortened: as §2
HT-29 [15] = assay: Inhibition of VEGF protein secretion in human HT-29 cells assessed as VEGF protein level at 9 nM after 48 hrs by ELISA (reference value: 100%); type: functional; parameters: scale not given: the % may be the effect or the level left
A549 [16] = assay: Cell cycle arrest in human A549 cells assessed as accumulation at sub-G0 phase at 50 nM after 24 hrs by propidium iodide staining based flow cytometry (reference value: 2 +/- 1%); type: functional; procedure, shortened: as §1
A549 [17] = assay: Cell cycle arrest in human A549 cells assessed as accumulation at G0/G1 phase at 50 nM after 24 hrs by propidium iodide staining based flow cytometry (reference value: 73 +/- 3%); type: functional; procedure, shortened: as §1
A549 [18] = assay: Cell cycle arrest in human A549 cells assessed as accumulation at S phase at 50 nM after 24 hrs by propidium iodide staining based flow cytometry (reference value: 15 +/- 6%); type: functional; procedure, shortened: as §1
A549 [19] = assay: Cell cycle arrest in human A549 cells assessed as accumulation at G2/M phase at 50 nM after 24 hrs by propidium iodide staining based flow cytometry (reference value: 11 +/- 4%); type: functional; procedure, shortened: as §1
HT-29 [20] = assay: Downregulation of c-Myc gene expression in human HT-29 cells assessed as c-Myc mRNA level at 40 nM after 48 hrs by RT-PCR method (reference value: 100%); type: functional; procedure, shortened: as §2
HT-29 [21] = assay: Downregulation of c-Myc gene expression in human HT-29 cells assessed as c-Myc mRNA level at 10 nM after 48 hrs by RT-PCR method (reference value: 100%); type: functional; procedure, shortened: as §2
HT-29 [22] = assay: Downregulation of hTERT gene expression in human HT-29 cells assessed as hTERT mRNA level at 40 nM after 48 hrs by RT-PCR method (reference value: 100%); type: functional; procedure, shortened: as §2
HT-29 [23] = assay: Downregulation of hTERT gene expression in human HT-29 cells assessed as hTERT mRNA level at 10 nM after 48 hrs by RT-PCR method (reference value: 100%); type: functional; procedure, shortened: as §2
HT-29 [24] = assay: Downregulation of VEGF gene expression in human HT-29 cells assessed as VEGF mRNA level at 40 nM after 48 hrs by RT-PCR method (reference value: 100%); type: functional; procedure, shortened: as §2
HT-29 [25] = assay: Downregulation of VEGF gene expression in human HT-29 cells assessed as VEGF mRNA level at 10 nM after 48 hrs by RT-PCR method (reference value: 100%); type: functional; procedure, shortened: as §2
HT-29 [26] = assay: Inhibition of VEGF protein secretion in human HT-29 cells assessed as VEGF protein level at 40 nM after 48 hrs by ELISA (reference value: 100%); type: functional; parameters: scale not given: the % may be the effect or the level left
HT-29 [27] = assay: Inhibition of VEGF protein secretion in human HT-29 cells assessed as VEGF protein level at 10 nM after 48 hrs by ELISA (reference value: 100%); type: functional; parameters: scale not given: the % may be the effect or the level left
HT-29 [28] = assay: Downregulation of c-Myc gene expression in human HT-29 cells assessed as c-Myc mRNA level at 2 nM after 48 hrs by RT-PCR method (reference value: 100%); type: functional; procedure, shortened: as §2
HT-29 [29] = assay: Downregulation of hTERT gene expression in human HT-29 cells assessed as hTERT mRNA level at 2 nM after 48 hrs by RT-PCR method (reference value: 100%); type: functional; procedure, shortened: as §2
HT-29 [30] = assay: Downregulation of VEGF gene expression in human HT-29 cells assessed as VEGF mRNA level at 2 nM after 48 hrs by RT-PCR method (reference value: 100%); type: functional; procedure, shortened: as §2
HT-29 [31] = assay: Inhibition of VEGF protein secretion in human HT-29 cells assessed as VEGF protein level at 2 nM after 48 hrs by ELISA (reference value: 100%); type: functional; parameters: scale not given: the % may be the effect or the level left
HT-29 [32] = assay: Downregulation of c-Myc gene expression in human HT-29 cells assessed as c-Myc mRNA level at 5 nM after 48 hrs by RT-PCR method (reference value: 100%); type: functional; procedure, shortened: as §2
HT-29 [33] = assay: Downregulation of hTERT gene expression in human HT-29 cells assessed as hTERT mRNA level at 5 nM after 48 hrs by RT-PCR method (reference value: 100%); type: functional; procedure, shortened: as §2
HT-29 [34] = assay: Downregulation of VEGF gene expression in human HT-29 cells assessed as VEGF mRNA level at 5 nM after 48 hrs by RT-PCR method (reference value: 100%); type: functional; procedure, shortened: as §2
HT-29 [35] = assay: Inhibition of VEGF protein secretion in human HT-29 cells assessed as VEGF protein level at 5 nM after 48 hrs by ELISA (reference value: 100%); type: functional; parameters: scale not given: the % may be the effect or the level left
HT-29 [36] = assay: Downregulation of c-Myc gene expression in human HT-29 cells assessed as c-Myc mRNA level at 30 nM after 48 hrs by RT-PCR method (reference value: 100%); type: functional; procedure, shortened: as §2
HT-29 [37] = assay: Downregulation of hTERT gene expression in human HT-29 cells assessed as hTERT mRNA level at 30 nM after 48 hrs by RT-PCR method (reference value: 100%); type: functional; procedure, shortened: as §2
HT-29 [38] = assay: Downregulation of VEGF gene expression in human HT-29 cells assessed as VEGF mRNA level at 30 nM after 48 hrs by RT-PCR method (reference value: 100%); type: functional; procedure, shortened: as §2
HT-29 [39] = assay: Inhibition of VEGF protein secretion in human HT-29 cells assessed as VEGF protein level at 30 nM after 48 hrs by ELISA (reference value: 100%); type: functional; parameters: scale not given: the % may be the effect or the level left

SMILES	Activity (A549 [1])	IC50 (HT-29 [2])	IC50 (MCF7)	IC50 (A549 [3])	IC50 (HEK293)	Activity (A549 [4])	Activity (A549 [5])	Activity (A549 [6])	Activity (A549 [7])	Activity (A549 [16])	Activity (A549 [17])	Activity (A549 [18])	Activity (A549 [19])	further results
COc1cc2c(c(OC)c1OC)-c1ccc(OC)c(=O)cc1[C@@H](NC(=O)c1cccc(Br)c1)CC2	Active	0.56 nM	0.363 nM	14 nM	1.1 nM	4%	29%	16%	51%					Activity (HT-29 [8]): 34%; Activity (HT-29 [9]): 91%; Activity (HT-29 [10]): 61%; Activity (HT-29 [11]): 79%
COc1cc2c(c(OC)c1OC)-c1ccc(OC)c(=O)cc1[C@@H](NC(=O)c1ccc(Br)cc1)CC2	Active	11.4 nM	8.9 nM	4.2 nM	7.8 nM	4%	25%	16%	56%					Activity (HT-29 [12]): 41%; Activity (HT-29 [13]): >100%; Activity (HT-29 [14]): 37%; Activity (HT-29 [15]): 62%
COc1cc2c(c(OC)c1OC)-c1ccc(OC)c(=O)cc1[C@@H](NC(C)=O)CC2 [COLCHICINE]				12.2 nM						3%	27%	11%	59%	Activity (HT-29 [20]): 32%; Activity (HT-29 [21]): >100%; Activity (HT-29 [22]): 50%; Activity (HT-29 [23]): >100%; Activity (HT-29 [24]): 41%; Activity (HT-29 [25]): >100%; Activity (HT-29 [26]): 61%; Activity (HT-29 [27]): 100%
COc1cc2c(c(OC)c1OC)-c1ccc(OC)c(=O)cc1[C@@H](NC(=O)c1cccc(C)c1)CC2		2.23 nM	5.6 nM	8.7 nM	3.1 nM					16%	29%	10%	45%	Activity (HT-29 [28]): 44%; Activity (HT-29 [29]): 74%; Activity (HT-29 [30]): 53%; Activity (HT-29 [31]): 76%
COc1cc2c(c(OC)c1OC)-c1ccc(OC)c(=O)cc1[C@@H](NC(=O)c1ccccc1Br)CC2	Active	5.8 nM	7.6 nM	13 nM	8.5 nM	4%	27%	22%	47%					Activity (HT-29 [32]): 50%; Activity (HT-29 [33]): 88%; Activity (HT-29 [34]): 57%; Activity (HT-29 [35]): 80%
COc1cc2c(c(OC)c1OC)-c1ccc(OC)c(=O)cc1[C@@H](NC(=O)c1ccc(C(C)(C)C)cc1)CC2		32.7 nM	24 nM	36 nM	58 nM									Activity (HT-29 [36]): 82%; Activity (HT-29 [37]): >100%; Activity (HT-29 [38]): 73%; Activity (HT-29 [39]): 61%
